SMILES strings stand for the structures.

From ChEMBL document CHEMBL1154674, “Synthesis and evaluation of three 18F-labeled aminophenylbenzothiazoles as amyloid imaging agents” (J Med Chem, 2009) come the findings set out here.

What all share (type): ADME, organism-based, Macaca mulatta
Data set [1] can be described thus: Drug level in normal rhesus monkey parietal cortex assessed as standard uptake value at 96.3 MBq, iv after 155 mins by microPET. Conditions: in vivo.
Data set [2] in a line: Drug level in normal rhesus monkey thalamus assessed as standard uptake value at 96.3 MBq, iv after 105 mins by microPET. Conditions: in vivo, 1.75 h.
A short description of data set [3]: Drug level in normal rhesus monkey pons assessed as standard uptake value at 96.3 MBq, iv after 8 mins by microPET. Conditions: in vivo.
Data set [4] can be described thus: Drug level in normal rhesus monkey parietal cortex assessed as standard uptake value at 96.3 MBq, iv after 22.5 mins by microPET. Conditions: in vivo, 0.375 h.
Data set [5] in a line: Drug level in normal rhesus monkey cerebellum assessed as standard uptake value at 96.3 MBq, iv after 165 mins by microPET. Conditions: in vivo, 2.75 h. A digest of the protocol:
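One normal rhesus monkey, each tracer given iv via the vena saphena (81.2, 96.3 or 109.4 MBq), with 1 day between tracer injections. Dynamic brain μPET over 180 min used frames of 5 × 60 s, 5 × 120 s, 9 × 300 s and 12 × 600 s. Images were reconstructed by filtered back projection with a RAMP filter. Regional time-activity curves were expressed as SUV.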

Data set [6] is described as follows: Drug level in normal rhesus monkey frontal cortex assessed as standard uptake value at 96.3 MBq, iv after 17.5 mins by microPET. The settings on record: in vivo.
Data set [7] can be described thus: Drug level in normal rhesus monkey frontal cortex assessed as standard uptake value at 96.3 MBq, iv after 57.5 mins by microPET. Conditions: in vivo.
The nature of data set [8]: Drug level in normal rhesus monkey white matter assessed as standard uptake value at 96.3 MBq, iv after 3.5 mins by microPET. Conditions: in vivo.
Data set [9] can be described thus: Drug level in normal rhesus monkey white matter assessed as standard uptake value at 96.3 MBq, iv after 12 mins by microPET. Conditions: in vivo, 0.2 h.
Data set [10] in a line: Drug level in normal rhesus monkey pons assessed as standard uptake value at 81.2 MBq, iv after 1.5 mins by microPET. The settings on record: in vivo, 0.025 h.
Data set [11] can be described thus: Drug level in normal rhesus monkey white matter assessed as standard uptake value at 81.2 MBq, iv after 10 mins by microPET. Conditions: in vivo.
Data set [12] is described as follows: Drug level in normal rhesus monkey frontal cortex assessed as standard uptake value at 81.2 MBq, iv after 42.5 mins by microPET. The settings on record: in vivo.
Data set [13] is described as follows: Drug level in normal rhesus monkey frontal cortex assessed as standard uptake value at 81.2 MBq, iv after 2.5 mins by microPET. The settings on record: in vivo.
Data set [14] can be described thus: Drug level in normal rhesus monkey frontal cortex assessed as standard uptake value at 81.2 MBq, iv after 10 mins by microPET. The settings on record: in vivo. A digest of the protocol: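 Single normal rhesus monkey; each tracer given iv via the vena saphena, with 1 day between tracer injections. Dynamic μPET ran 180 min (5×60 s, 5×120 s, 9×300 s, 12×600 s). Images were reconstructed by filtered back projection with a RAMP filter. Regional time-activity curves were expressed as SUV.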

Data set [15] is described as follows: Drug level in normal rhesus monkey cerebellum assessed as standard uptake value at 152.9 MBq, iv after 14 mins by microPET. The settings on record: in vivo. In outline:
(§1)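 One normal rhesus monkey received each tracer via the vena saphena, with 1 day between injections. Dynamic μPET ran 180 min for 18F tracers (5×60 s, 5×120 s, 9×300 s, 12×600 s) and 90 min for the 11C tracer (5×60 s, 5×120 s, 9×300 s, 3×600 s). Filtered back-projection reconstruction (RAMP filter) was used. Time-activity curves were drawn to give regional SUV.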

Data set [16] can be described thus: Drug level in normal rhesus monkey cerebellum assessed as standard uptake value at 152.9 MBq, iv after 52.5 mins by microPET. The settings on record: in vivo, 0.875 h. In outline: as §1
A short description of data set [17]: Drug level in normal rhesus monkey cerebellum assessed as standard uptake value at 152.9 MBq, iv after 85 mins by microPET. Conditions: in vivo. In outline:
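One normal rhesus monkey, tracer given iv via the vena saphena (152.9 MBq), with at least 1 day between tracer injections. Dynamic brain μPET over 90 min used frames of 5 × 60 s, 5 × 120 s, 9 × 300 s and 3 × 600 s. Images were reconstructed by filtered back projection with a RAMP filter. Regional time-activity curves were expressed as SUV.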

The nature of data set [18]: Drug level in normal rhesus monkey frontal cortex assessed as standard uptake value at 152.9 MBq, iv after 37.5 mins by microPET. Conditions: in vivo, 0.625 h. In outline:
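Single normal rhesus monkey; tracer given iv via the vena saphena, 1 day apart from the other tracer injections. Dynamic μPET ran 90 min (5×60 s, 5×120 s, 9×300 s, 3×600 s). Images were reconstructed by filtered back projection with a RAMP filter. Regional time-activity curves were expressed as SUV.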

Data set [19] is described as follows: Drug level in normal rhesus monkey white matter assessed as standard uptake value at 152.9 MBq, iv after 22.5 mins by microPET. Conditions: in vivo, 0.375 h.
Data set [20] can be described thus: Drug level in normal rhesus monkey white matter assessed as standard uptake value at 152.9 MBq, iv after 32.5 mins by microPET. The settings on record: in vivo.
A short description of data set [21]: Drug level in normal rhesus monkey white matter assessed as standard uptake value at 152.9 MBq, iv after 75 mins by microPET. Conditions: in vivo, 1.25 h.
Data set [22] can be described thus: Drug level in normal rhesus monkey white matter assessed as standard uptake value at 152.9 MBq, iv after 85 mins by microPET. The settings on record: in vivo.
Data set [23] in a line: Drug level in normal rhesus monkey pons assessed as standard uptake value at 152.9 MBq, iv after 42.5 mins by microPET. The settings on record: in vivo.
Data set [24] in a line: Drug level in normal rhesus monkey parietal cortex assessed as standard uptake value at 152.9 MBq, iv after 52.5 mins by microPET. The settings on record: in vivo, 0.875 h.
Data set [25] can be described thus: Drug level in normal rhesus monkey thalamus assessed as standard uptake value at 109.4 MBq, iv after 117 mins by microPET. Conditions: in vivo, 1.95 h.
Data set [26] in a line: Drug level in normal rhesus monkey pons assessed as standard uptake value at 109.4 MBq, iv after 1.5 mins by microPET. The settings on record: in vivo, 0.025 h.
Data set [27] can be described thus: Drug level in normal rhesus monkey pons assessed as standard uptake value at 109.4 MBq, iv after 6.5 mins by microPET. Conditions: in vivo.
Data set [28] in a line: Drug level in normal rhesus monkey pons assessed as standard uptake value at 109.4 MBq, iv after 37.5 mins by microPET. Conditions: in vivo, 0.625 h.
Data set [29] can be described thus: Drug level in normal rhesus monkey pons assessed as standard uptake value at 109.4 MBq, iv after 47.5 mins by microPET. The settings on record: in vivo.
Data set [30] is described as follows: Drug level in normal rhesus monkey frontal cortex assessed as standard uptake value at 109.4 MBq, iv after 0.625 mins by microPET. The settings on record: in vivo, 38 s.
The nature of data set [31]: Drug level in normal rhesus monkey frontal cortex assessed as standard uptake value at 109.4 MBq, iv after 0.875 mins by microPET. Conditions: in vivo, 52 s.
Data set [32] is described as follows: Drug level in normal rhesus monkey frontal cortex assessed as standard uptake value at 109.4 MBq, iv after 93 mins by microPET. Conditions: in vivo, 1.55 h.
Data set [33] in a line: Drug level in normal rhesus monkey thalamus assessed as standard uptake value at 109.4 MBq, iv after 69 mins by microPET. The settings on record: in vivo, 1.15 h.

Consider `CN(C)c1ccc2nc(-c3ccc([18F])cc3)sc2c1`, for which the SUV in data set [1] was found to be 1.23; in data set [2], 2.08; in data set [3], 1.44; in data set [4] it was 2.09; in data set [5], 0.79; in data set [6], 2.22. Besides, the SUV in data set [7] is given as 2.01; in data set [8], 1.15; in data set [9] it was 1.31.

For `CNc1ccc2nc(-c3ccc([18F])cc3)sc2c1`, the SUV amounted to 2.731 in [10]; 3.524 in data set [11]; 5.476 in [12]; 4.284 in data set [13]; 5.813 in data set [14].

As to `[11CH3]Nc1ccc(-c2nc3ccc(O)cc3s2)cc1` [PITTSBURGH COMPOUND B], the SUV is 2.11 in [15]; 0.813 in data set [16]; 0.685 in data set [17]; 0.912 in data set [18]; 1.229 in data set [19]; 1.12 in data set [20]. Also, the SUV in data set [21] is 0.828; in data set [22], 0.878; in [23], 1.179; in data set [24] it was 0.799.

On to `Nc1ccc2nc(-c3ccc([18F])cc3)sc2c1`, for which the SUV in data set [25] came out at 4.66; in [26] it was 2.87; in data set [27] it was 4.08; in data set [28] it was 4.73; in [29], 4.7; in data set [30], 1.15. For the same molecule, the SUV in data set [31] is 1.73; in [32] it was 4.25; in data set [33], 5.32.
